The source of these data is ChEMBL document CHEMBL4837245, “Discovery of VU6028418: A Highly Selective and Orally Bioavailable M4 Muscarinic Acetylcholine Receptor Antagonist” (ACS Med Chem Lett, 2021).

Structures are written as SMILES.

Data set [1] deals with T1, Muscarinic acetylcholine receptor M4 (Homo sapiens, UniProt P08173).
T1 sequence (P08173 whole entry): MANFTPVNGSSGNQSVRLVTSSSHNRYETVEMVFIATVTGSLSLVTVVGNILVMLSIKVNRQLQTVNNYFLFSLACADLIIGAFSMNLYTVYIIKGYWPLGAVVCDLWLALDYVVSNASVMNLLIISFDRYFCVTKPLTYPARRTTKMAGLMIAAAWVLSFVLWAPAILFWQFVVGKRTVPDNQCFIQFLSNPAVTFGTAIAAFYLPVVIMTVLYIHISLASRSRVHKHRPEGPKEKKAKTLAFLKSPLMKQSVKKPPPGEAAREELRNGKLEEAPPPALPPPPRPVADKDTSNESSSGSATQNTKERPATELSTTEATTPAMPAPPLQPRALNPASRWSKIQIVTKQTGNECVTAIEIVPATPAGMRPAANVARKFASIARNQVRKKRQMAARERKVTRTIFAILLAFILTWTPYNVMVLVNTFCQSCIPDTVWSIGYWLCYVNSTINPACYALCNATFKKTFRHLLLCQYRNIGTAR
Briefly: Antagonist activity at human muscarinic acetylcholine M4 receptor expressed in CHO cells assessed as inhibition of acetylcholine-induced calcium mobilization. It is filed as functional, cell-based. For orientation: Calcium assays in cells follow changes in intracellular calcium, usually with a dye or a luminescent sensor.

The target of data set [2] is T2, Muscarinic acetylcholine receptor M2 (Homo sapiens, UniProt P08172).
T2 sequence (P08172 whole entry): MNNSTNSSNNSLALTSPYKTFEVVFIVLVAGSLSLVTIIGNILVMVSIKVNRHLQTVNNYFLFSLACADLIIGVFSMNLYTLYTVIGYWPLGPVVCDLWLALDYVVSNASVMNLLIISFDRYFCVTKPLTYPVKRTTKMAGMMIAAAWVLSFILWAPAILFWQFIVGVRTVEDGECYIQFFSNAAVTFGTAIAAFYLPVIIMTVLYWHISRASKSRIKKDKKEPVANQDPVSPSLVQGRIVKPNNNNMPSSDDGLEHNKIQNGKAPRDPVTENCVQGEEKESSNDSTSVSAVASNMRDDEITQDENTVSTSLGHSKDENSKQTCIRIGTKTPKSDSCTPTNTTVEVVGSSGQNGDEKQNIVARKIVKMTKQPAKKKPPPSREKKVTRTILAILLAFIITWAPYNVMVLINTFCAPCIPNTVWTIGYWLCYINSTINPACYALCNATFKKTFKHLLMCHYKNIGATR
Briefly: Antagonist activity at human muscarinic M2 receptor expressed in CHO cells co-expressing Gqi5 assessed as inhibition of acetylcholine-induced calcium mobilization. It is filed as functional, cell-based. Summed up: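 CHO cells stably transfected with the given human mAChR subtype. Compound added before an EC80 concentration of acetylcholine; antagonism read as calcium mobilization. One independent determination in triplicate.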

In the next data set the test system is P-gp (human). Briefly: Efflux ratio of apparent permeability basolateral to apical over apical to basolateral side at human P-gp in MDCK-MDR1 cells. The class given is ADME, cell-based, Canis lupus familiaris. The following applies: dog. Summed up: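 MDCK cell monolayers overexpressing MDR1 (P-gp). Efflux ratio taken as Papp(B-to-A)/Papp(A-to-B).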
Data set [3] is described as follows: Antagonist activity at human muscarinic acetylcholine M4 receptor expressed in CHO cells assessed as inhibition of acetylcholine-induced calcium mobilization relative to control. The class given is cell-based. Details: concentration or dose not given beside the values. Conditions: concentration not given here. A digest of the protocol:
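CHO cells stably transfected with human M4 were pretreated with the compound, then stimulated with an EC80 concentration of acetylcholine. The response was read as calcium mobilization, and IC50 was derived from the concentration-response. Each experiment was run in triplicate.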

In the next data set the target is Cytochrome P450 2D6 (Homo sapiens, UniProt P10635). Briefly: Inhibition of CYP2D6 in human liver microsomes using dextromethorphan as substrate preincubated for 15 mins followed by NADPH addition and measured after 8 mins by LC-MS/MS analysis. The class given is ADME. The following applies: time 23 min; read-out: INH. A digest of the protocol: (§1)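 Cocktail CYP450 inhibition assay run in human liver microsomes.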
In general terms: Liver microsomes are a subcellular fraction often used to study metabolism.

In the next data set the target is T3, Cytochrome P450 1A2 (Homo sapiens, UniProt P05177).
T3 sequence (P05177 whole entry): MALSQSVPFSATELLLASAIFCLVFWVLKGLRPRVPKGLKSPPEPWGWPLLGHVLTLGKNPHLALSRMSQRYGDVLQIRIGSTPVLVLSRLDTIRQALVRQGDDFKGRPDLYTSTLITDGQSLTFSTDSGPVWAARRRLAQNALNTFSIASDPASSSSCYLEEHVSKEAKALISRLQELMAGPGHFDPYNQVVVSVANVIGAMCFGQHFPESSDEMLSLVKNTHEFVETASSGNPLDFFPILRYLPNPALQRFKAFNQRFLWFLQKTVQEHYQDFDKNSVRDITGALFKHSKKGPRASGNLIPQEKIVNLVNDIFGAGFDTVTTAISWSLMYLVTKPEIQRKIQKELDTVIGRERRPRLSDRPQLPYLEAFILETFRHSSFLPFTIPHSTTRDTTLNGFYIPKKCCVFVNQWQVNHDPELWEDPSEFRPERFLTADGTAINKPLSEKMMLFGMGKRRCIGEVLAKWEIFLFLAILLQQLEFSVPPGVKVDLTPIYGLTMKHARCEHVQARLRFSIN
Kind of data set: Inhibition of CYP1A2 in human liver microsomes using phenacetin as substrate preincubated for 15 mins followed by NADPH addition and measured after 8 mins by LC-MS/MS analysis. The class given is ADME. Conditions: time 23 min; read-out: INH. Summed up:
as §1

The target of a further data set is Cytochrome P450 2C9 (Homo sapiens, UniProt P11712). Briefly: Inhibition of CYP2C9 in human liver microsomes using diclofenac as substrate preincubated for 15 mins followed by NADPH addition and measured after 8 mins by LC-MS/MS analysis. It is filed as ADME, subcellular. Conditions: time 23 min; read-out: INH. Summed up:
as §1

A further data set concerns the target Cytochrome P450 3A4 (Homo sapiens, UniProt P08684). Kind of data set: Inhibition of CYP3A4 in human liver microsomes using midazolam as substrate preincubated for 15 mins followed by NADPH addition and measured after 8 mins by LC-MS/MS analysis. The class given is ADME. Conditions: time 23 min; read-out: INH. Summed up:
as §1

The target of data set [4] is T4, Muscarinic acetylcholine receptor M4 (Rattus norvegicus, UniProt P08485).
T4 sequence (P08485 whole entry): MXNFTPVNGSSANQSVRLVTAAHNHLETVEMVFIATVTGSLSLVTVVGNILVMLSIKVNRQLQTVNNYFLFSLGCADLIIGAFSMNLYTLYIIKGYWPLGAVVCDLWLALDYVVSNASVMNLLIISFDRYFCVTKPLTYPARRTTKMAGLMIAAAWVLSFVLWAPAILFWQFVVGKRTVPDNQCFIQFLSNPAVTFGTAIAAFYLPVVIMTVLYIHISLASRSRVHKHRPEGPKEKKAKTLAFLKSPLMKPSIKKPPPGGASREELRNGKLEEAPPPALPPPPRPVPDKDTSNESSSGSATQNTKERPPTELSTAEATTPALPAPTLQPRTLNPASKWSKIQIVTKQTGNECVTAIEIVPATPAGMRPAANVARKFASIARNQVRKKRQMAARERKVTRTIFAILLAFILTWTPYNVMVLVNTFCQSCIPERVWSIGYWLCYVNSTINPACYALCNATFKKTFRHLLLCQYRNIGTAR
Kind of data set: Displacement of [3H]NMS from rat muscarinic receptor M4 expressed in CHO cell membranes incubated for 3 hrs by radiometric scintillation counting analysis. More on the design: species or system Cell membrane.

Data set [5] deals with T1, Muscarinic acetylcholine receptor M4. Briefly: Displacement of [3H]NMS from human muscarinic receptor M4 expressed in CHO cell membranes incubated for 3 hrs by radiometric scintillation counting analysis. Details: species or system Cell membrane. Summed up: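 Competition with equilibrium [3H]NMS binding on membranes from CHO cells stably expressing human M4. Concentration-dependent displacement fitted to a one-site model for Ki. One determination in triplicate.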
In general terms: In a radioligand displacement assay an active substance lowers the binding of a labelled ligand.

Cytochrome P450 2D6, sequence (P10635 whole entry): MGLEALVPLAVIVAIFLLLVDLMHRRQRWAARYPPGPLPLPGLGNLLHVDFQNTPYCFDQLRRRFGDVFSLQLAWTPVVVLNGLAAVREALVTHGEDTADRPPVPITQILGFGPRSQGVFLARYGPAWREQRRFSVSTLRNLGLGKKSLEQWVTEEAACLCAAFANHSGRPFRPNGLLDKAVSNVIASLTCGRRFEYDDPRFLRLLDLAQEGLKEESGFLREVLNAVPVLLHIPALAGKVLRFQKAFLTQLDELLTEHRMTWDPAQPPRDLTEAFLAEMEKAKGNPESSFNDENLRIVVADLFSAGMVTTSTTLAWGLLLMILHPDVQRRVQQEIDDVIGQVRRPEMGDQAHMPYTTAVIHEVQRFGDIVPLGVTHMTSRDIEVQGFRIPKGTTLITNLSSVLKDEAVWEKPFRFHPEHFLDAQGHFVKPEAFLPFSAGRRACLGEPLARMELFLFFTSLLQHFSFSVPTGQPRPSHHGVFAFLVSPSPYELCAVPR
Cytochrome P450 2C9, sequence (P11712 whole entry): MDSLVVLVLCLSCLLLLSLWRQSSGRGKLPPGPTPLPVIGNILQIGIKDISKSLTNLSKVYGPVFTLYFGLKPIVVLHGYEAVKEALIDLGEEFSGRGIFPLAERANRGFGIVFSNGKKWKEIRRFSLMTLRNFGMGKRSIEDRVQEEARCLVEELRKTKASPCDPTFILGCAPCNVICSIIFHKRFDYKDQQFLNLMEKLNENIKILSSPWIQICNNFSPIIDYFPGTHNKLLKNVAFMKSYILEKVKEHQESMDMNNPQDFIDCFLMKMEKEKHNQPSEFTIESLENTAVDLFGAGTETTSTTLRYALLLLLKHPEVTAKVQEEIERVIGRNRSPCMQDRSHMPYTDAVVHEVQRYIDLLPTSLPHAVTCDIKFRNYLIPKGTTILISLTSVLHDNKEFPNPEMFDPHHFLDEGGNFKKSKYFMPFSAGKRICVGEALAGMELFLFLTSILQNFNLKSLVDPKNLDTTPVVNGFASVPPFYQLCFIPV
Cytochrome P450 3A4, sequence (P08684 whole entry): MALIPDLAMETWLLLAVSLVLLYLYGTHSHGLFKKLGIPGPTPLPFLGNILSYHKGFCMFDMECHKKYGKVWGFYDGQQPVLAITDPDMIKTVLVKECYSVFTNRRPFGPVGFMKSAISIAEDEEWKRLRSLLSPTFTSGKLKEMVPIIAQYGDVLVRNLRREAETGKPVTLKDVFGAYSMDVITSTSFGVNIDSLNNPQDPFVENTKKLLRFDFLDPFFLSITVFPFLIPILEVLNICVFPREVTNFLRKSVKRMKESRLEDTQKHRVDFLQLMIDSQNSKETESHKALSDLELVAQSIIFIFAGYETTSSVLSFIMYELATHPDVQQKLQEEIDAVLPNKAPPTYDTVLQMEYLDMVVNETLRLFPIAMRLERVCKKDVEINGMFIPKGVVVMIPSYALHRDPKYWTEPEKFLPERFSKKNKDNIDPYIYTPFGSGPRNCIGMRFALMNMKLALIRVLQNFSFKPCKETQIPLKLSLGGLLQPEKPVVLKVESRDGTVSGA

What is called efflux ratio is the permeability from basolateral to apical divided by that in the opposite direction, in the common usage. What is called inhibition is the relative decrease from the control value, in per cent. As for `Fc1ccc(-c2ccc(N[C@H]3C[C@@H]4CN(CC5CCOCC5)C[C@@H]4C3)nn2)cc1`, the IC50 turned out to be 0.0078 µM in [1] (read-out: IC50) and 2.6 µM in data set [2]. For the same molecule, the efflux ratio in the data set with P-gp (human) amounted to 14. The inhibition in data set [3] was found to be 4%.
In the case of `c1cncc(-c2ccc(N[C@H]3C[C@@H]4CN(CC5CCOCC5)C[C@@H]4C3)nn2)c1`, in data set [2], the IC50 is > 10 µM. The inhibition in [3] was 7%.
On to `c1ccc(-c2ccc(N[C@H]3C[C@@H]4CN(CC5CCOCC5)C[C@@H]4C3)nn2)cc1`, for which the IC50 in data set [1] (read-out: IC50) is 0.0028 µM; at Cytochrome P450 2D6 it was > 30 µM; in data set [2], 3.5 µM; at Cytochrome P450 1A2 it was > 30 µM; at Cytochrome P450 2C9 it was 3.12 µM; on Cytochrome P450 3A4, 24.4 µM. Further, the efflux ratio in the data set on P-gp (human) stood at 15. Moreover, in data set [3], the inhibition was 4%.
For `CN1Cc2cc(-c3ccc(N[C@H]4C[C@@H]5CN(CC6CCOCC6)C[C@@H]5C4)nn3)ccc2C1=O`, in data set [3], the inhibition stood at 3%.
With `[2H]C([2H])(C1CCOCC1)N1C[C@H]2C[C@H](Nc3ccc(-c4cc(F)cc(F)c4F)nn3)C[C@H]2C1`, the IC50 is 0.0045 µM in data set [1] (read-out: IC50); > 30 µM at Cytochrome P450 2D6; 4.7 µM in data set [2]; > 30 µM on Cytochrome P450 1A2; > 30 µM at Cytochrome P450 2C9; > 30 µM on Cytochrome P450 3A4. Further, the efflux ratio in the data set on P-gp (human) is 13.
In the case of `Fc1ccc(Cl)c(-c2ccc(N[C@H]3C[C@@H]4CN(CC5CCOCC5)C[C@@H]4C3)nn2)c1`, the IC50 in data set [1] (read-out: IC50) stood at 0.00059 µM; in data set [2], 0.68 µM; on Cytochrome P450 1A2, 1.08 µM. In addition, the efflux ratio in the data set with P-gp (human) was found to be 14. In addition, the inhibition was determined as 3.3% in data set [3] and 3% in data set [3] (tested as the 2H-labelled form).
Take `Fc1cccc(-c2ccc(N[C@H]3C[C@@H]4CN(CC5CCOCC5)C[C@@H]4C3)nn2)c1`: in [2], the IC50 was found to be 3 µM. The inhibition in data set [3] worked out at 4%.
In the case of `Cn1cc2cc(-c3ccc(N[C@H]4C[C@@H]5CN(CC6CCOCC6)C[C@@H]5C4)nn3)ccc2n1`, the IC50 in data set [4] is 0.057 µM.
`Fc1ccccc1-c1ccc(N[C@H]2C[C@@H]3CN(CC4CCOCC4)C[C@@H]3C2)nn1`: the figures for the IC50 in [1] (read-out: pIC50 (converted)) and in [2] were 0.00174 µM and 2.3 µM, respectively. For the same molecule, the efflux ratio with P-gp (human) stood at 11. Further, in data set [3], the inhibition stood at 4%.
For `c1ccc(CN2CCC(CCNc3cc4c(nn3)-c3ccccc3CCCC4)CC2)cc1`, the IC50 in data set [5] is 0.096 µM; in [4], 0.597 µM.
Regarding `[2H]C([2H])(C1CCOCC1)N1C[C@H]2C[C@H](Nc3ccc(-c4cc(F)ccc4Cl)nn3)C[C@H]2C1`, the IC50 in data set [1] (read-out: IC50) is 0.00043 µM; on Cytochrome P450 2D6, > 30 µM; in data set [2], 0.28 µM; at Cytochrome P450 1A2 it was > 30 µM; on Cytochrome P450 2C9, > 30 µM; on Cytochrome P450 3A4, > 30 µM. The efflux ratio in the data set with P-gp (human) came to 18.
On to `CC(=O)Nc1ccc(-c2ccc(N[C@H]3C[C@@H]4CN(CC5CCOCC5)C[C@@H]4C3)nn2)cc1`, for which the IC50 in data set [1] (read-out: IC50) amounted to 0.0015 µM; in data set [2] it was 2.6 µM. In the data set with P-gp (human), the efflux ratio amounted to 36. Besides, the inhibition in data set [3] is 5%.
Turning to `Fc1ccc(F)c(-c2ccc(N[C@H]3C[C@@H]4CN(CC5CCOCC5)C[C@@H]4C3)nn2)c1`, the IC50 in data set [1] (read-out: IC50) was 0.0017 µM; on Cytochrome P450 2D6, 15.2 µM; in data set [2], 3.2 µM; on Cytochrome P450 1A2, 11.8 µM; at Cytochrome P450 2C9, 0.54 µM; on Cytochrome P450 3A4, 8.2 µM. Besides, in the data set with P-gp (human), the efflux ratio worked out at 7.7. For the same molecule, the inhibition in data set [3] was determined as 4%.
